# Measurements reported in ChEMBL document CHEMBL3792370, “New pseudodimeric aurones as palm pocket inhibitors of Hepatitis C virus RNA-dependent RNA polymerase” (Eur J Med Chem, 2016).
# Activity calls are given as the source filed them. The rule behind the calls is not given here.
# Columns and labels:
# Hepatitis C virus = assay: Antiviral activity against HCV genotype 2a/2a J6/JFH1 model infected in Huh7.5 cells after 72 hrs by luciferase reporter gene assay; assay type: functional, organism-based, Hepacivirus hominis; conditions: subtype 2a J6/JFH1, Huh7.5, 72 h
# Procedure, shortened: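 Huh7.5 cells were seeded at 10 000 cells/well and infected 24 h later with J6/JFH1 HCVcc, then incubated overnight at 37°C. Cells were washed and given increasing compound concentrations in medium with 1% DMSO for 72 h at 37°C. After a PBS wash, cells were lysed in Renilla lysis buffer and luciferase activity was read for 10 s.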
# [1] = Inhibition of HCV J4 genotype 1b recombinant His-tagged NS5B truncated at 21 C-terminal expressed in Escherichia coli C41 (DE3) assessed as synthesis of […]; parameters: species or system Hepatitis C virus isolate HC-J4
# HEK293 = assay: Cytotoxicity against HEK293 cells at 50 uM after 72 hrs by MTT assay; conditions: human, hek293, 72 h
# [2] = system: Hepatitis C virus isolate HC-J4; assay: Inhibition of HCV J4 genotype 1b recombinant His-tagged NS5B truncated at 21 C-terminal H95Q mutant expressed in Escherichia coli C41 (DE3) assessed as synthesis of […]
# [3] = Inhibition of HCV J4 genotype 1b recombinant His-tagged NS5B truncated at 21 C-terminal P495L mutant expressed in Escherichia coli C41 (DE3) assessed as synthesis of […]; parameters: species or system Hepatitis C virus isolate HC-J4
SMILES,EC50 (Hepatitis C virus),IC50 [1],Activity (HEK293),Activity [2],IC50 [3]
COc1c(-c2ccc3cc(NS(C)(=O)=O)ccc3c2)cc(-n2ccc(=O)[nH]c2=O)cc1C(C)(C)C [DASABUVIR],9.1 µM,0.6 µM,,,
COc1cc(OC)c2c(c1)O/C(=C\c1cccc(/C=C3\Oc4cc(OC)cc(OC)c4C3=O)c1)C2=O,,,Non-toxic,,
O=C1/C(=C/c2ccc(/C=C3\Oc4cc(O)cc(O)c4C3=O)cc2)Oc2cc(O)cc(O)c21,202 µM,1.3 µM,Non-toxic,inactive,1.5 µM
O=C1/C(=C/c2ccc(OCC(COc3ccc(/C=C4\Oc5cc(O)cc(O)c5C4=O)cc3)CC3CCCCC3)cc2)Oc2cc(O)cc(O)c21 (stereo unspecified),90 µM,1.8 µM,,,
O=C1/C(=C/c2ccc(OCC(COc3ccc(/C=C4\Oc5cc(O)cc(O)c5C4=O)cc3)C3CCCCC3)cc2)Oc2cc(O)cc(O)c21 (stereo unspecified),42 µM,2 µM,,,
CC(C)CC(COc1ccc(/C=C2\Oc3ccccc3C2=O)cc1)COc1ccc(/C=C2\Oc3ccccc3C2=O)cc1,> 400 µM,,,,

# More lines, main results first:
EC50 (Hepatitis C virus),IC50 [1],SMILES,Activity (HEK293),Activity [2],IC50 [3]
76 µM,1.9 µM,CC(C)CC(COc1ccc(/C=C2\Oc3cc(O)cc(O)c3C2=O)cc1)COc1ccc(/C=C2\Oc3cc(O)cc(O)c3C2=O)cc1,,,
214 µM,1.5 µM,O=C1/C(=C/c2ccc(OCCCOc3ccc(/C=C4\Oc5cc(O)cc(O)c5C4=O)cc3)cc2)Oc2cc(O)cc(O)c21,,,
,3.6 µM,O=C1/C(=C/c2cccc(/C=C3\Oc4cc(O)cc(O)c4C3=O)c2)Oc2cc(O)cc(O)c21,,,
,1.9 µM,O=C1/C(=C/c2ccc(OCC(COc3ccc(/C=C4\Oc5cc(O)cc(O)c5C4=O)cc3)C3CCCC3)cc2)Oc2cc(O)cc(O)c21 (stereo unspecified),,,
,3.1 µM,O=C1/C(=C/c2ccc(-c3cccc(/C=C4\Oc5cc(O)cc(O)c5C4=O)c3)cc2)Oc2cc(O)cc(O)c21,,,
,6 µM,O=C1/C(=C/c2ccc(-c3ccccc3/C=C3\Oc4cc(O)cc(O)c4C3=O)cc2)Oc2cc(O)cc(O)c21,,,
